PABP FP inh: PABP-poly(A) binding inhibition | PABP-poly(A) RNA binding, fluorescence polarization | inhibition, % at 35 µM | 290,000 compounds, 1% hits | AID 2014;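 further: calls also rest on retests at 20 µM and on dose response follow-up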
SKN-1 inh: inhibitors of C. elegans SKN-1; C. elegans VP596 Pgst-4::GFP/RFP ratio, acrylamide-induced, 24 h; inhibition, % at 21.8 µM; 360,000 compounds, 0.49% hits;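 active means interference check ratio from 0.5 to 1.5 plus GFP to RFP signal ratio inhibition reaching or exceeding a fixed threshold, cut at about 30% in these data, passing the limit was not always enough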
MT1-MMP act inh: blocks activation of human MT1-MMP; GFP/RFP ratio change, % at 20 µM; 360,000 compounds, 0.061% hits; P50281; HT1080 RFP-PRO-GFP cells, GFP/RFP ratio fluorescence, overnight; percent of plate control window, DMSO zero; AID 651647;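 active means GFP/RFP ratio change of at least 30% with cell ATP level not reduced by more than half and red fluorescence within 50% of control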
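Read-out: GFP/RFP fluorescence ratio; Test system: RFP-PRO-GFP reporter HT1080 cells; Compound dosing: single-point 20 µM compound, 1% DMSO; Times: overnight compound exposure at 37 °C.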
eIF4H inh: inhibitors of RNA binding by human eIF4H; AID 2012; inhibition, % at 35 µM; 290,000 compounds, 0.94% hits; eIF4H fluorescence polarization binding assay; Q15056;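 further: calls also rest on retests at 20 µM and on dose response follow-up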
MLLE-PAM2 inh: inhibitors of microRNA-mediated deadenylation, human PABP1 MLLE binding; P11940; GST-MLLE / FITC-PAM2 fluorescence polarization; inhibition, % at 20 µM; 360,000 compounds, 0.36% hits; in the data active means inhibition above about 35%, passing the limit was not always enough;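 further: plate controls were DMSO wells with GST-MLLE for no effect and wells lacking GST-MLLE protein for full effect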
Starred values were filed as active, the others as inactive. An excerpt weighted towards active compounds, which were near 1.7% of everything screened. Unless noted, how the calls were made is not given here.

For Clc1ccc2c(c1)c1cc(Cl)ccc1n2CN1CCOCC1 the results were PABP FP inh 12, SKN-1 inh 33*, MT1-MMP act inh 3, eIF4H inh 16 and MLLE-PAM2 inh 5.
For CC(C)[C@H](NC(=O)C1CCN(S(=O)(=O)c2ccc(F)cc2)CC1)C(=O)NCc1ccco1 the results were PABP FP inh 6, SKN-1 inh 2, MT1-MMP act inh 2, eIF4H inh -2 and MLLE-PAM2 inh -3.
`COc1ccc(N2C(=O)CSC2c2ccccc2F)c(OC)c1` (stereo not given) gave PABP FP inh 9, SKN-1 inh 12, MT1-MMP act inh -3, eIF4H inh 3 and MLLE-PAM2 inh 4.
Screening OCc1cccc(-c2csc(C(O)(c3ccccc3)C(F)(F)F)n2)c1 (stereo not given) returned SKN-1 inh 35*, MT1-MMP act inh 1 and MLLE-PAM2 inh -3.
`CCn1c(C)nc2cc(C(N)=O)ccc21` gave PABP FP inh 67*, SKN-1 inh 1, MT1-MMP act inh 3, eIF4H inh 99* and MLLE-PAM2 inh -3.
Cc1ccc(NC(=O)CN2C(=O)S/C(=C/c3ccncc3)C2=O)cc1 was read as PABP FP inh 0, SKN-1 inh -3, MT1-MMP act inh 0, eIF4H inh 5 and MLLE-PAM2 inh 48*.
`O=c1oc(-c2cccs2)nc2sc3c(c12)CCC3` gave PABP FP inh 12, SKN-1 inh 10, MT1-MMP act inh 0, eIF4H inh -4 and MLLE-PAM2 inh -26.
For CC(Oc1ccc2c(-c3ccccc3)cc(=O)oc2c1)C(=O)NC(Cc1c[nH]c2ccc(O)cc12)C(=O)O (stereo not given) the results were PABP FP inh 58*, SKN-1 inh 3, MT1-MMP act inh -4, eIF4H inh 86* and MLLE-PAM2 inh -9.
`c1cc(Nc2cccc3nccnc23)c2nccnc2c1` gave PABP FP inh -8, SKN-1 inh 23, MT1-MMP act inh -49, eIF4H inh -4 and MLLE-PAM2 inh -45.
Screening O=C(NC(=S)Nc1cccc2c(O)cccc12)c1ccccc1[N+](=O)[O-] returned PABP FP inh 34*, SKN-1 inh 13, MT1-MMP act inh 5, eIF4H inh 75* and MLLE-PAM2 inh 17.
For COc1ccc(OCC(=O)Nc2cc(NC(=O)COc3ccc(OC)cc3)cc(C(=O)O)c2)cc1 the results were PABP FP inh 9, SKN-1 inh 12, MT1-MMP act inh 0, eIF4H inh -3 and MLLE-PAM2 inh 1.
For CC(=O)Nc1ccc(S(=O)(=O)NC(C)C(=O)NC(C)c2ccccc2)cc1 (stereo not given) the results were PABP FP inh 8, SKN-1 inh -13, MT1-MMP act inh 3, eIF4H inh 0 and MLLE-PAM2 inh 49*.
Screening Cc1nc(CS(=O)(=O)c2ccccn2)sc1C(=O)NNC(=O)c1ccc(Cl)cc1 returned PABP FP inh -1, SKN-1 inh 12, MT1-MMP act inh 4, eIF4H inh -7 and MLLE-PAM2 inh 1.
COc1cc2c(cc1NC(=O)c1cccnc1)CCCC2 was read as PABP FP inh 0, SKN-1 inh 38*, MT1-MMP act inh -7, eIF4H inh -7 and MLLE-PAM2 inh -7.
O=C(O)c1cccc2c1-c1ccc(Cl)cc1C2=O was read as SKN-1 inh -2, MT1-MMP act inh 2 and MLLE-PAM2 inh 17.
`COC(CNC(=O)C(=O)Nc1cc2c3c(c1)CCN3C(=O)CC2)OC` gave PABP FP inh 3, SKN-1 inh 0, MT1-MMP act inh -2, eIF4H inh -6 and MLLE-PAM2 inh 2.
Cc1ccccc1NC(=O)c1nc2nccc(C)n2n1 was read as PABP FP inh 62, SKN-1 inh 2, MT1-MMP act inh -1, eIF4H inh active and MLLE-PAM2 inh 9.
For Nc1ccccc1SC1CC(=O)N(Cc2ccccc2)C1=O (stereo not given) the results were PABP FP inh 68*, SKN-1 inh 6, MT1-MMP act inh -3, eIF4H inh active and MLLE-PAM2 inh 28.
Screening Cc1csc(SCC(=O)c2cc(C)n(Cc3cccs3)c2C)n1 returned PABP FP inh -6, SKN-1 inh 7, MT1-MMP act inh -8, eIF4H inh 6 and MLLE-PAM2 inh 24.
Oc1c(C=NCc2ccccc2)sc2ccccc12 was read as PABP FP inh -4, SKN-1 inh 5, MT1-MMP act inh -1, eIF4H inh 2 and MLLE-PAM2 inh 42*.
Screening Clc1ccccc1C1Nc2cccc3cccc(c23)N1 returned PABP FP inh inconclusive, SKN-1 inh 1, MT1-MMP act inh -3, eIF4H inh inconclusive and MLLE-PAM2 inh 6.
`CC(C(=O)Nc1ccccc1F)N1CCN(S(=O)(=O)c2ccc(C(F)(F)F)cc2)CC1` (stereo not given) gave SKN-1 inh 1, MT1-MMP act inh -5 and MLLE-PAM2 inh 4.
`CCn1c(O)c(C=NCc2ccccc2)sc1=S` gave PABP FP inh -12, SKN-1 inh -7, MT1-MMP act inh -2, eIF4H inh -9 and MLLE-PAM2 inh 20.
Screening COc1ccccc1N1CCN(C(=O)C(C)CS(=O)(=O)c2ccc3c(c2)NC(=O)CS3)CC1 (stereo not given) returned PABP FP inh 16, SKN-1 inh 9, MT1-MMP act inh 0, eIF4H inh 56* and MLLE-PAM2 inh -9.
CCOc1ccccc1NC(=O)C(CC(C)C)NC(=O)C1CCC(C)CC1 (stereo not given) was read as PABP FP inh -5, SKN-1 inh 41*, MT1-MMP act inh -4, eIF4H inh 5 and MLLE-PAM2 inh 7.
`Nc1ccc(C=C2C=Cc3ccccc32)cc1` gave SKN-1 inh 52*, MT1-MMP act inh 3 and MLLE-PAM2 inh 9.
CN(C)CCCOc1ccc(Cl)cc1Br was read as PABP FP inh -10, SKN-1 inh 4, MT1-MMP act inh 2, eIF4H inh -6 and MLLE-PAM2 inh 8.
`COc1ccc(O)c(/C=N/c2sc(C)c(C)c2C#N)c1` gave PABP FP inh 58*, SKN-1 inh 25, MT1-MMP act inh 0, eIF4H inh 37 and MLLE-PAM2 inh 2.
Screening Cc1ccc(S(=O)(=O)Cc2ccc(C(=O)N3CCc4ccccc4C3)o2)cc1 returned PABP FP inh 51*, SKN-1 inh 13, MT1-MMP act inh -3, eIF4H inh 90* and MLLE-PAM2 inh 7.
Screening CC(C)(C)CC(=O)NC(=S)N1CCCCCC1 returned PABP FP inh 2, SKN-1 inh 81*, MT1-MMP act inh 2, eIF4H inh 2 and MLLE-PAM2 inh 13.
Screening C(=N\n1c2ccccc2c2ccccc21)/c1ccccc1 returned PABP FP inh 2, SKN-1 inh 10, MT1-MMP act inh -4, eIF4H inh -7 and MLLE-PAM2 inh -3.
COc1ccc(CCNC(=O)c2cc(-c3ccco3)nc3ccccc23)cc1 was read as PABP FP inh 48* and eIF4H inh 75*.
O=C(C1=NN(c2ccccc2)C2C(=O)N(c3cccc(Cl)c3)C(=O)C12)c1ccccc1 (stereo not given) was read as PABP FP inh 0.3*, SKN-1 inh 8, MT1-MMP act inh -112, eIF4H inh inconclusive and MLLE-PAM2 inh 7.
Screening O=C1/C(=C\c2ccc(O)cc2)SC(=S)N1/N=C/c1ccc(O)cc1 returned PABP FP inh 53*, SKN-1 inh -12, MT1-MMP act inh -93, eIF4H inh 83* and MLLE-PAM2 inh -142.

High-throughput results as filed in PubChem.
